Data: ChEMBL document CHEMBL1806364, “Discovery of vinylogous carbamates as a novel class of β-ketoacyl-acyl carrier protein synthase III (FabH) inhibitors” (Bioorg Med Chem, 2011)
pIC50: −log10 of the molar value. In brackets after ≈: the same amount, converted by molar mass.

Tests used:
Escherichia coli = assay: Antibacterial activity against Escherichia coli after 24 hrs by MTT assay; assay type: functional
Summary of the method: (§1)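 Broth microdilution in Mueller-Hinton medium. Compound stock 100 µg/mL in DMSO, serially diluted into medium. Inoculum about 10⁵ cfu/mL, incubated 37 °C for 24 h. After visual MIC reading, MTT (2 mg/mL in PBS pH 7.4) added, 4–5 h at room temperature. Dye extracted with isopropanol containing 5% 1 mol/L HCl for 12 h, OD read at 550 nm.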

Pseudomonas fluorescens = assay: Antibacterial activity against Pseudomonas fluorescens after 24 hrs by MTT assay; assay type: functional; summary of the method: as §1
Staphylococcus aureus = assay: Antibacterial activity against Staphylococcus aureus after 24 hrs by MTT assay; assay type: functional; summary of the method: as §1
Bacillus subtilis = assay: Antibacterial activity against Bacillus subtilis after 24 hrs by MTT assay; assay type: functional; summary of the method: as §1
[1] = Toxicity in erythrocytes assessed as hemolytic activity; assay type: cell-based; conditions: erythrocyte
[2] = biological target: T1, 3-oxoacyl-[acyl-carrier-protein] synthase 3 (Escherichia coli, UniProt C3TDZ2); assay: Inhibition of Escherichia coli FabH expressed in Escherichia coli DH10B cells assessed as incorporation of 3[H] after 25 mins by liquid scintillation
T1 sequence (C3TDZ2 whole entry): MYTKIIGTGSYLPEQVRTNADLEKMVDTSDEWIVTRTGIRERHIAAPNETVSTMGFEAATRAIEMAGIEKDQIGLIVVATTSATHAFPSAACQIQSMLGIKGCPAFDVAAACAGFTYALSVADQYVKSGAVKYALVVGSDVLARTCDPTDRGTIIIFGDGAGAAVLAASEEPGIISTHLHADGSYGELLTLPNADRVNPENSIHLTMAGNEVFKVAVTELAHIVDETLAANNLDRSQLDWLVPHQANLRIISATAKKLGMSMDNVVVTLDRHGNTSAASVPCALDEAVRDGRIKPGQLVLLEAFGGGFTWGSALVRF
Summary of the method: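 Native E. coli FabH overexpressed from pET30 in DH10B cells and purified by Q-Sepharose, MonoQ and hydroxyapatite chromatography. Reaction mix contains 0.25 mM MgCl₂, acetyl-CoA, 0.5 mM NADH and 0.5 mM NADPH, run 25 min. Stopped with ice-cold 50% TCA, protein pelleted, washed with 10% TCA, dissolved in 0.5 M NaOH. Incorporated ³H counted by liquid scintillation. DMSO at most 2% final; IC50 determined.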

Compound	MIC (Escherichia coli) [µg/mL]	MIC (Pseudomonas fluorescens) [µg/mL]	MIC (Staphylococcus aureus) [µg/mL]	MIC (Bacillus subtilis) [µg/mL]	pIC50 [2]	LC30 [1] [µg/mL]
CCOC(=O)/C(=C\Nc1ccc(Cl)cc1)c1ccc(OCc2ccccc2)cc1	12.5 (≈ 30.6 µM)	6.25 (≈ 15.3 µM)	25 (≈ 61.3 µM)	25 (≈ 61.3 µM)		
CCOC(=O)/C(=C/Nc1ccc(Cl)cc1)c1ccc(OCc2ccccc2)cc1	25 (≈ 61.3 µM)	25 (≈ 61.3 µM)	> 50	25 (≈ 61.3 µM)		
CCOC(=O)/C(=C\Nc1ccc(Cl)cc1Cl)c1ccc(OCc2ccccc2)cc1	25 (≈ 56.5 µM)	25 (≈ 56.5 µM)	25 (≈ 56.5 µM)	25 (≈ 56.5 µM)		
CCOC(=O)/C(=C/Nc1ccc(Cl)cc1Cl)c1ccc(OCc2ccccc2)cc1	25 (≈ 56.5 µM)	25 (≈ 56.5 µM)	> 50	> 50		
CCOC(=O)/C(=C/Nc1ccc(Br)cc1)c1ccc(OCc2ccccc2)cc1	> 50	> 50	> 50	> 50	4.37	> 10000
CCOC(=O)/C(=C/Nc1ccc(C)cc1)c1ccc(OCc2ccccc2)cc1	> 50	> 50	> 50	> 50		
CCOC(=O)/C(=C\Nc1ccc(Br)cc1Br)c1ccc(OCc2ccccc2)cc1	12.5 (≈ 23.5 µM)	12.5 (≈ 23.5 µM)	25 (≈ 47.1 µM)	25 (≈ 47.1 µM)	4.62	> 10000
CCOC(=O)/C(=C\Nc1ccccc1Cl)c1ccc(OCc2ccccc2)cc1	12.5 (≈ 30.6 µM)	25 (≈ 61.3 µM)	> 50	> 50	4.55	> 10000
CCOC(=O)/C(=C/Nc1ccccc1Cl)c1ccc(OCc2ccccc2)cc1	25 (≈ 61.3 µM)	> 50	12.5 (≈ 30.6 µM)	25 (≈ 61.3 µM)		
CCOC(=O)/C(=C\Nc1ccc(F)cc1F)c1ccc(OCc2ccccc2)cc1	6.25 (≈ 15.3 µM)	12.5 (≈ 30.5 µM)	> 50	> 50		
CCOC(=O)/C(=C/Nc1ccc(F)cc1F)c1ccc(OCc2ccccc2)cc1	25 (≈ 61.1 µM)	25 (≈ 61.1 µM)	12.5 (≈ 30.5 µM)	12.5 (≈ 30.5 µM)		
CCOC(=O)/C(=C/Nc1ccc(C(C)C)cc1)c1ccc(OCc2ccccc2)cc1	6.25 (≈ 15 µM)	6.25 (≈ 15 µM)	25 (≈ 60.2 µM)	12.5 (≈ 30.1 µM)	5.07	> 10000
CCOC(=O)/C(=C/Nc1ccc([N+](=O)[O-])cc1)c1ccc(OCc2ccccc2)cc1	> 50	> 50	> 50	> 50		
CCOC(=O)/C(=C\Nc1ccccc1F)c1ccc(OCc2ccccc2)cc1	12.5 (≈ 31.9 µM)	25 (≈ 63.9 µM)	25 (≈ 63.9 µM)	> 50		
CCOC(=O)/C(=C/Nc1ccccc1F)c1ccc(OCc2ccccc2)cc1	25 (≈ 63.9 µM)	> 50	> 50	> 50		
CCOC(=O)/C(=C\Nc1ccccc1)c1ccc(OCc2ccccc2)cc1	12.5 (≈ 33.5 µM)	25 (≈ 66.9 µM)	50 (≈ 134 µM)	25 (≈ 66.9 µM)		
CCOC(=O)/C(=C/Nc1ccccc1)c1ccc(OCc2ccccc2)cc1	6.25 (≈ 16.7 µM)	6.25 (≈ 16.7 µM)	25 (≈ 66.9 µM)	25 (≈ 66.9 µM)		

Second part, led by results:

MIC (Escherichia coli) [µg/mL]	MIC (Pseudomonas fluorescens) [µg/mL]	MIC (Staphylococcus aureus) [µg/mL]	MIC (Bacillus subtilis) [µg/mL]	pIC50 [2]	Compound	LC30 [1] [µg/mL]
1.56 (≈ 3.45 µM)	1.56 (≈ 3.45 µM)	25 (≈ 55.3 µM)	50 (≈ 111 µM)	5.48	CCOC(=O)/C(=C\Nc1ccc(Br)cc1)c1ccc(OCc2ccccc2)cc1	> 10000
0.78 (≈ 2.01 µM)	1.56 (≈ 4.03 µM)	25 (≈ 64.5 µM)	25 (≈ 64.5 µM)	5.59	CCOC(=O)/C(=C\Nc1ccc(C)cc1)c1ccc(OCc2ccccc2)cc1	> 10000
3.13 (≈ 5.89 µM)	12.5 (≈ 23.5 µM)	12.5 (≈ 23.5 µM)	12.5 (≈ 23.5 µM)		CCOC(=O)/C(=C/Nc1ccc(Br)cc1Br)c1ccc(OCc2ccccc2)cc1	
3.12 (≈ 7.98 µM)	3.12 (≈ 7.98 µM)	> 50	25 (≈ 63.9 µM)	5.09	CCOC(=O)/C(=C\Nc1ccc(F)cc1)c1ccc(OCc2ccccc2)cc1	> 10000
6.25 (≈ 16 µM)	12.5 (≈ 31.9 µM)	12.5 (≈ 31.9 µM)	25 (≈ 63.9 µM)		CCOC(=O)/C(=C/Nc1ccc(F)cc1)c1ccc(OCc2ccccc2)cc1	
3.12 (≈ 7.52 µM)	3.12 (≈ 7.52 µM)	12.5 (≈ 30.1 µM)	25 (≈ 60.2 µM)		CCOC(=O)/C(=C\Nc1ccc(C(C)C)cc1)c1ccc(OCc2ccccc2)cc1	
3.12 (≈ 7.47 µM)	6.25 (≈ 14.9 µM)	> 50	> 50		CCOC(=O)/C(=C\Nc1ccc([N+](=O)[O-])cc1)c1ccc(OCc2ccccc2)cc1	
3.12 (≈ 6.46 µM)	3.12 (≈ 6.46 µM)	1.56 (≈ 3.23 µM)	0.39 (≈ 0.807 µM)		NC[C@H]1O[C@H](O[C@H]2[C@H](O)[C@@H](O[C@H]3O[C@H](CO)[C@@H](O)[C@H](N)[C@H]3O)[C@H](N)C[C@@H]2N)[C@H](N)[C@@H](O)[C@@H]1O [BEKANAMYCIN]	
